GRK2 aptamer HTS: human GRK2 inhibition via aptamer displacement. bead flow cytometry, FAM-aptamer displacement from GRK2. inhibition of aptamer binding, % at 10 µM. actives 0.59% (n = 330,000);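 active means inhibition of aptamer binding above 40%, roughly 3 SD of noise, on plates passing a quality check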;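 further: median bead fluorescence of bound FAM aptamer so fluorescent compounds give negative values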
Scp1 inh: blocks human Scp-1 phosphatase activity. Recombinant Scp1, phosphopeptide, malachite green phosphate absorbance. inhibition, % at 20 µM. Q9GZU7. actives 0.88% (n = 340,000);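 active means inhibition above about 50% at 20 µM, limit read from the data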;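 further: plate controls were DMSO wells with enzyme for no effect and wells lacking enzyme for full effect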
Target sequence (Q9GZU7 76-261 limits assumed): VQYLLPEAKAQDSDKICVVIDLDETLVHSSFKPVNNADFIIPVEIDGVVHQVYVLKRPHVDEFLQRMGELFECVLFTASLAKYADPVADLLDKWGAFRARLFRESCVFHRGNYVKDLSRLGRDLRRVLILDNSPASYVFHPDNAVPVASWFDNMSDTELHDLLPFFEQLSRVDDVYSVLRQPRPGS
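Test system: SCP-1 catalytic domain; Buffer or medium: Acidic Tris acetate buffer with magnesium and detergent; Also added: Phosphorylated 17-residue peptide substrate; Compound: single 20 µM dose, 1% DMSO; Schedule: enzyme reaction 45 min at room temperature, colour 5 min, stabilisation 30 min; Signal: Phosphate-binding colour reagent, absorbance read at 630 nm.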
STEP inh: blocks human striatal-enriched tyrosine phosphatase | recombinant STEP, OMFP fluorogenic substrate, fluorescence | inhibition, % at 20 µM | actives 0.25% (n = 360,000);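 active means inhibition at 20 µM, scaled per plate between control wells, above about 37%, limit read from the data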;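 further: 0% = DMSO with enzyme and substrate and 100% = substrate only without enzyme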
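Assay system: isolated STEP enzyme. Buffer or medium: pH 6.0 Bis-Tris with DTT and Tween 20. Also added: fluorogenic phosphatase substrate OMFP at 25 µM final. Dosing: 20 µM, 1% DMSO. Timing: 20 min reaction, room temperature, in the dark. Measured by: fluorescence intensity, excitation 480 nm, emission 540 nm. Evaluation: normalized % inhibition.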
DNMT1 inh: DNMT1 (human) enzyme inhibition; P26358; DNMT1 molecular beacon, Hinp1I cleavage, fluorescence; inhibition (reported as % activation of signal), % at 10 µM; actives 0.83% (n = 360,000); AID 588458; in the data active means inhibition above about 50%
LMPTP block: blocks human LMPTP phosphatase; P24666; recombinant LMPTP-A, OMFP fluorogenic substrate, fluorescence intensity; inhibition, % at 20 µM; actives 0.22% (n = 360,000); AID 651560;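 active means compounds that cut the enzyme signal by at least half of the control window in the single-dose screen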;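 further: plate controls were DMSO wells with enzyme plus substrate for no effect and substrate without enzyme for full effect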
Target sequence (P24666 whole entry, looked up): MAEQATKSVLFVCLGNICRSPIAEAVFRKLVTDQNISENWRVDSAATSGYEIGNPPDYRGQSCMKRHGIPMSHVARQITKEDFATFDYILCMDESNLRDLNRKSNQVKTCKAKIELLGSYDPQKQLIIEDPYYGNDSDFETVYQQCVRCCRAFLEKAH
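material = LMPTP-A | quantity = 0.625 nM enzyme | reagent = OMFP substrate, 400 µM final | buffer or medium = Bis-Tris pH 6.0, DTT, detergent | detection = endpoint fluorescence intensity from OMFP dephosphorylation | dosing = single 20 µM dose | read-out basis = % inhibition relative to no-enzyme and uninhibited control wells | control set = no-enzyme and uninhibited controls | timing = 50 min at room temperature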
SUMO1 PPI mod: SUMO1-SIM interaction modulation; P63165; SUMO1 binding to a labelled peptide, TR-FRET, 1 h; inhibition, % at 20 µM; actives 0.33% (n = 360,000); in the data active means inhibition above about 37%
Target sequence (P63165 whole entry, looked up): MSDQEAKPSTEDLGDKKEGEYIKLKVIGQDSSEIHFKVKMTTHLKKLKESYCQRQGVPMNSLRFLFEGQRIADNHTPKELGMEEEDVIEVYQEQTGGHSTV
Scp1 confirm: Scp-1 (human) inhibition, single-dose confirmed | shares compounds with Scp1 inh | recombinant SCP-1 catalytic domain, phosphate release, malachite green absorbance | inhibition, % at 20 µM | actives 61% (n = 2,500);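 further: plate controls were DMSO with enzyme for no effect and buffer wells lacking enzyme for full effect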
Scp-1 MG ctr: colorimetric interference in Scp-1 counter-screen. shares compounds with Scp1 inh. apparent inhibition (interference), % at 20 µM. 2,500 tested, under 10 active. Colorimetric interference counterscreen, malachite green absorbance 630 nm;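 further: compounds added after enzyme reaction finished so only phosphate colour detection is probed; plate controls were DMSO wells with completed Scp-1 reaction for no effect and substrate wells lacking enzyme for full effect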
Scp1 DSF: validation of human Scp-1 inhibitors by thermal shift binding. actives 25% (n = 1,500). thermal shift relative to vanadate control, % at 40 µM. Recombinant SCP1, Sypro Orange thermal shift Tm. shares compounds with Scp1 inh. AID 540329;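 active means substances whose mean melting-temperature shift, as a percentage of the reference inhibitor's shift, reaches about 5.3%, limit read from the data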;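 further: 0% = Tm of DMSO wells and 100% = Tm with sodium orthovanadate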
* marks the source's active call; other numbers are inactive results; nt = no result shown; ! = not confirmed by another sample. Only some compounds are listed: those with a hit (about 2.1% of all), similar ones and a draw of the others.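 How the source made its calls, unless noted: active means inhibition of at least 30% at 20 µM; inactive means the rest.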

SMILES	GRK2 aptamer HTS	Scp1 inh	STEP inh	DNMT1 inh	LMPTP block	SUMO1 PPI mod	Scp1 confirm	Scp-1 MG ctr	Scp1 DSF
Cc1cccc(C)c1-n1nnnc1C(c1ccccc1OC(F)(F)F)N1CCC(n2c(=O)[nH]c3ccccc32)CC1 (configuration not stated)	nt	nt	2	-25	5	-9	nt	nt	nt
CC(C)CC(NC(=O)CCCNC(=O)CCC(=O)OC1O[C@H]2OC3(C)CC[C@H]4[C@H](C)CCC(C1C)C24OO3)C(=O)O (some centres not stated)	1	95*	-4	4	-1	-1	-12	-13	nt
O=C1NC(=O)N(Cc2ccc(F)cc2)C(=O)/C1=C\C=C\c1ccco1	11	14	2	26	1	11	nt	nt	nt
COc1ccc(N=Nc2c(O)[nH]c(=S)[nH]c2=O)cc1	1	-9	7	-1	11	-55	nt	nt	nt
CC1CCCC(C2(O)C(=O)Nc3ccccc32)C1=O (configuration not stated)	0	57*	-7	-2	-3	3	2	-14	nt
CNC(C(=O)c1ccccc1)C(OC(C)=O)c1cccc([N+](=O)[O-])c1 (configuration not stated)	0	88*	1	-4	0	-22	-10	-10	nt
COc1cc(O)c2c(c1)/C=C/C[C@H](O)[C@H](O)C(=O)CCC[C@H](C)OC2=O	nt	nt	0	2	0	1	nt	nt	nt
CCOc1ccccc1N=C1SCCCN1C	5	55*	0	2	0	-1	67*	-11	-7
O=C(O)CCn1cc(C=C2C(=O)NC(=O)NC2=O)c(-c2ccc(Br)cc2)n1	0	8	4	5	-2	3	nt	nt	nt
Cc1ccc(N2C(=O)NC(=O)/C(=C/C=C/c3ccco3)C2=O)cc1	3	6	-1	30	0	6	nt	nt	nt
COc1cc2c(cc1OC)-c1c(OC)c(OC)cc3c1[C@H](C2)[N+](C)(C)CC3	0	55*	2	2	0	1	12	-11	nt
CC1C(=O)CC2(C(C)C)CC12 (configuration not stated)	nt	nt	-3	1	0	3	nt	nt	nt
Cc1ccsc1C(=O)C1CCCN(Cc2cnc(N(C)C)s2)C1 (configuration not stated)	1	nt	nt	nt	nt	nt	nt	nt	nt
CC(=O)Nc1ccc(N=Cc2c(O)n(Cc3ccco3)c(=O)[nH]c2=O)cc1	2	72*	6	2	1	55*	51*	-7	-6
COc1cc2c3c(c1OC)-c1cc(O)ccc1CC3NCC2 (configuration not stated)	2	-7	7	0	-1	1	nt	nt	nt
C[n+]1ccc(-c2ccncc2)cc1	0	96*	2	-1	-5	-25	4	-9	nt
O=C(O)c1ccccc1-c1ccc(C=C2C(=O)N(c3ccccc3)C(=S)N(c3ccccc3)C2=O)o1	nt	58*	4	28	4	24	54*	-11	2
Cc1cc(=O)oc2cc(OCC(=O)N3C[C@H]4C[C@@H](C3)c3cccc(=O)n3C4)c(Cl)cc12	3	4	0	-1	-1	1	nt	nt	nt
CC(C)[N+]12CCC(CC1)C(C(O)(c1ccccc1)c1ccccc1)C2 (configuration not stated)	0	99*	-4	1	-1	3	87*	-11	-27
Cn1c[n+](C)cc1C(O)c1ccccc1 (configuration not stated)	2	92*!	-2	-1	-1	0	84*	-11	-1
CCCC[N+]12CCC(CC1)C(C(=O)c1cccs1)C2 (configuration not stated)	0	98*	-2	-3	0	-7	103*	6	-4
CCOC(=O)C1=C(C)c2ccccc2OC1(C(=O)OCC)c1ccccc1 (configuration not stated)	2	103*	-4	7	-1	6	39*	-18	-31
CNCC(=O)c1ccc(O)c(O)c1	nt	nt	2	2	56*	3	nt	nt	nt
COC(=O)C1=C(c2ccc(F)cc2OCc2ccccc2)C[C@@H]2CC[C@H]1N2C(=O)NCc1ccc2c(c1)OCO2	0	-14	-1	0	7	13	nt	nt	nt
CCC(CO)(C(=O)OC1C[N+]2(C)CCC1CC2)c1ccccc1 (configuration not stated)	4	94*	1	1	0	-2	80*	-17	-1
CCOc1ccc(N2C(=O)/C(=C\c3cccs3)C(=O)NC2=S)cc1	0	11	nt	nt	nt	nt	nt	nt	nt
CSCCC(c1nnnn1C(C)(C)C)N1CCC2(CC1)C(=O)NCN2c1ccccc1 (configuration not stated)	nt	nt	1	-5	2	6	nt	nt	nt
COC(=O)[C@@H]1N=C(c2ccc(OC)cc2)O[C@]12C(=O)N(C)c1cccc(Cl)c12	nt	nt	nt	nt	0	-5	nt	nt	nt
COc1ccc2c(c1)/C(=C/c1cnc[nH]1)C(=O)N2	3	-9	1	0	-1	-27	nt	nt	nt
